In ChEMBL document CHEMBL1155695, “Prenylated benzoic acid derivatives from Ferula kuhistanica” (2000) one finds Activity and inhibition data, which are given here for 5 molecules.

Calls of active or inactive are those of the source. The calls are words filed in the database; no cut-off is given here.

What all share (assay type): functional
Test [1] is filed under the species Homo sapiens. Briefly: Immunosuppressive activity against human peripheral mononuclear cells assessed as inhibition of LPS-stimulated IL4 production at 10 ug/mL. Summed up: (§1)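 Whole blood from healthy human volunteers was used as the cell source for the immunosuppression screen. Other details follow a previously published method.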
The species entered for test [2] is Homo sapiens. Nature of the test: Immunosuppressive activity against human peripheral mononuclear cells assessed as inhibition of LPS-stimulated IL2 production at 10 ug/mL. The essentials: as §1
The species entered for test [3] is Homo sapiens. Briefly: Immunosuppressive activity against human peripheral mononuclear cells assessed as inhibition of LPS-stimulated IFN-gamma production at 10 ug/mL. The essentials: as §1
Test [4] in a line: Immunosuppressive activity against human peripheral mononuclear cells assessed as inhibition of LPS-stimulated IL4 production at 3 ug/mL. The essentials:
as §1

Test [5] is described as follows: Immunosuppressive activity against human peripheral mononuclear cells assessed as inhibition of LPS-stimulated IL2 production at 3 ug/mL. Summed up:
as §1

A short description of test [6]: Immunosuppressive activity against human peripheral mononuclear cells assessed as inhibition of LPS-stimulated IFN-gamma production at 3 ug/mL. The essentials:
as §1

Test [7] can be described thus: Immunosuppressive activity against human peripheral mononuclear cells assessed as inhibition of LPS-stimulated IL4 production at 0.3 ug/mL. Summed up: as §1
Test [8] is described as follows: Immunosuppressive activity against human peripheral mononuclear cells assessed as inhibition of LPS-stimulated IL2 production at 0.3 ug/mL. Summed up: as §1
Test [9] is described as follows: Immunosuppressive activity against human peripheral mononuclear cells assessed as inhibition of LPS-stimulated IFN-gamma production at 0.3 ug/mL. Summed up:
as §1

Regarding `C/C(=C\Cc1cc(C(=O)O)ccc1O)CCC(O)[C@]1(C)CC[C@H](C(C)(C)O)O1` (stereo not given in full), the result in the test listed under Homo sapiens [1], in the test filed under Homo sapiens [2] and in the test listed under Homo sapiens [3] was inactive.

Consider `CC(C)=CCCC(C)(O)C(O)CC/C(C)=C/Cc1cc(C(=O)O)ccc1O` (stereo not given), for which the result in the test filed under Homo sapiens [1], in the test filed under Homo sapiens [2] and in the test filed under Homo sapiens [3] was inactive.

Regarding `C/C(=C\Cc1cc(C(=O)O)ccc1O)CC/C=C(\C)CCC(O)C(C)(C)O` (racemic), the result in the test filed under Homo sapiens [1], in the test listed under Homo sapiens [2] and in the test filed under Homo sapiens [3] was inactive.

For the molecule `CC(C)=CCC/C(C)=C/CC[C@@]1(C)Oc2ccc(C(=O)O)cc2C[C@H]1O` (racemic) [KUHISTANOL D], the results for the inhibition at 3 µg/mL in test [4], in test [5] and in test [6] were 70.3%, 77.3% and 61.8%, respectively.

Turning to `C[C@]12C=CC(=O)C=C1CC[C@@H]1[C@@H]2[C@@H](O)C[C@@]2(C)[C@H]1CC[C@]2(O)C(=O)CO` [PREDNISOLONE], the inhibition at 0.3 µg/mL in test [7] turned out to be 55.3%; in test [8] it was 65.6%; in test [9], 60.2%.
